Source: PubChem
KCNQ1 block: inhibitors of human KCNQ1 potassium channel; AID 2642; hit rate 1.3% among 310,000; B-score at 10 µM; CHO-K1 KCNQ1, FluxOR thallium flux fluorescence; hits give high values; P51787;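 active means compounds whose thallium flux B-score, printed positive for inhibition, exceeds three library SD while starting fluorescence stays within three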;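 further: channel opened by potassium depolarization with thallium stimulus after 20 min compound exposure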
KCNQ1 act: potentiates or activates the human KCNQ1 potassium channel; AID 2648; B-score at 10 µM; hit rate 0.35% among 310,000; CHO-K1 KCNQ1, thallium flux FluxOR fluorescence; hits give high values; P51787;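 active means fluorescence ratio B-score, a plate-corrected score, at least three library SD, with initial intensity B-score within 5 SD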
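assay system = KCNQ1-transfected CHO-K1 cells | medium = assay buffer with matched DMSO | probe or stimulus = depolarizing K+/Tl+ stimulus, K2SO4 and Tl2SO4 each 12.5 mM in 5x stock | dosing = single dose | incubation = dye 90 min, compound 20 min, room temperature | detection = kinetic FluxOR fluorescence, 10 s baseline plus 110 s post-stimulus | evaluation = ratio B score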
Kir21 block: Kir2.1 (mouse) channel inhibition; P35561; HEK293-Kir2.1, FluxOR thallium flux fluorescence; hits give low values; B-score at 10 µM; hit rate 0.85% among 310,000; AID 1672;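 active means fluorescence ratio B-score at or below minus 3 SD of library scores, with starting-brightness B-score within 2 SD, cut at about -4.2 in these data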;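 further: channel flux triggered by added potassium and thallium sulfate stimulus; B-score of peak minus minimum fluorescence over baseline after thallium stimulus; more negative B-score means stronger Kir2.1 block with less thallium influx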
hERG rescue: hERG (human) protection from proarrhythmic block. CHO-hERG, FluxOR thallium flux, dofetilide IC70 present. activation (rescue from dofetilide block), less the hit threshold, % at 10 µM. hit rate 0.51% among 310,000. Q12809;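 active means activation above the mean of controls blocked by dofetilide plus 5 SD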;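 further: thallium influx through hERG after potassium depolarization seen as dye fluorescence rise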
KCNK3 block: human KCNK3 channel inhibition, primary screen | B-score at 10 µM | AID 602410 | CHO-KCNK3 thallium flux, FluxOR fluorescence; hits give low values | O14649 | hit rate 0.84% among 340,000;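 active means B-score under library mean minus 4 SD, starting fluorescence ratio at most library mean plus 5 SD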;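 further: more negative B-score means stronger inhibition of thallium flux through KCNK3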
KCNK9 inh: blocks the human KCNK9 two-pore domain potassium channel; hit rate 1.2% among 310,000; B-score at 10 µM; Q9NPC2; HEK293 KCNK9, FluxOR thallium flux fluorescence; hits give low values;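 active means ratio B-score over 3 SD below the library mean, with starting fluorescence within 5 SD of its mean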;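 further: negative B-score means less thallium flux so channel inhibition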
Target sequence (Q9NPC2 whole entry, looked up, the tested form may be a part): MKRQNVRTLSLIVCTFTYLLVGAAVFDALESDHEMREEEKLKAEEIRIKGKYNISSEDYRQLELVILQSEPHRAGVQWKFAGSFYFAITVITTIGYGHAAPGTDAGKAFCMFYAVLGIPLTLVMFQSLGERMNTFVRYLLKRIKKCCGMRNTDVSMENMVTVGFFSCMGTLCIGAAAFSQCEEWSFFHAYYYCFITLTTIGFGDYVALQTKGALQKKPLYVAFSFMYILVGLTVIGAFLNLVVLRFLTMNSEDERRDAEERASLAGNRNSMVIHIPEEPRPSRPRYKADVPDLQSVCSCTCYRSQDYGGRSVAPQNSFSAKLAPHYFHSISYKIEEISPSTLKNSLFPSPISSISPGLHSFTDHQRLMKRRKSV
KCNK9 block conf: human KCNK9 inhibitor confirmation | shares compounds with KCNK9 inh | HEK293 KCNK9 cells, FluxOR thallium flux fluorescence | inhibition, % at 10 µM | hit rate 43% among 4,900;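 active means thallium signal inhibited by more than 5 SD of the compound-free buffer control wells, on both duplicate plates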;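 further: 0% = assay buffer control wells without compound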
Kir21 sel: tests whether KCNK9 modulators also affect mouse Kir2.1 | shares compounds with KCNK9 inh | Kir2.1 cells, FluxOR thallium flux fluorescence | AID 492993 | inhibition, % at 10 µM | hit rate 4% among 4,900;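 active means thallium signal drop more than 5 SD beyond the mean of the no-compound control wells, seen in both duplicate plates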;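 further: signal is fluorescence rise after thallium addition divided by baseline fluorescence; plate controls were assay buffer only for no effect and full block by chlorpromazine control for full effect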
HEK293 Tl ctr: second counter-screen for KCNK9 modulators: effect in non-induced cells. non-induced KCNK9-HEK293, FluxOR thallium flux. AID 492997. hit rate 40% among 4,900. inhibition, % at 10 µM. shares compounds with KCNK9 inh;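 active means thallium signal drop beyond 5 SD of the untreated control mean, on both duplicate plates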;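 further: plate controls were buffer only IC0 wells for no effect and SID17386958 at its maximal inhibitory level for full effect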
Active calls of the source: *; i = inactive; nt = no result shown. Rows were chosen to be rich in hits. Some 3.8% of all compounds tested hit in one or more screens of this group.

SMILES	KCNQ1 block	KCNQ1 act	Kir21 block	hERG rescue	KCNK3 block	KCNK9 inh	KCNK9 block conf	Kir21 sel	HEK293 Tl ctr
CC1CN(C(=O)CCNC(=O)c2ccccc2Cl)CC(C)O1 (centres undefined)	i	i	0.34	-10.6	i	i	nt	nt	nt
CN(c1ccccc1)S(=O)(=O)c1cccc(NC(=O)CSc2ncc(C(F)(F)F)cc2Cl)c1	7*	i	-0.35	-3.9	i	-8.9*	42.5%*	i	30.5%*
O=[N+]([O-])c1ccc(-[n+]2nc(-c3ccccc3)nn2-c2ccccc2)cc1	i	i	-0.16	-5.2	i	i	nt	nt	nt
Cc1cc(C)c(C(=O)C(C)OC(=O)c2ccccn2)cc1C (centres undefined)	i	i	1.5	-6.4	i	i	nt	nt	nt
CCCOc1cccc(C(=O)NC(=S)Nc2cccc(C(F)(F)F)c2)c1	i	i	-0.14	-2.8	i	i	i	i	i
Cc1cc(C(=O)NCC(=O)OC(C)C(=O)N2CCOCC2)ccc1[N+](=O)[O-] (centres undefined)	nt	nt	nt	nt	i	nt	nt	nt	nt
CC1CCC(C(C)C)C(OC(=O)Cn2c(-c3ccc(F)cc3)[n+](C)c3ccccc32)C1 (centres undefined)	nt	nt	nt	nt	i	nt	nt	nt	nt
Cc1[nH]n(-c2ccccc2)c(=O)c1/C=N/NC(=O)c1ccc(O)cc1O	i	i	-0.77	-12.1	i	i	nt	nt	nt
CC(C)(C)C1N=C(c2ccc3ccccc3c2)OC1=O (centres undefined)	nt	nt	nt	nt	i	nt	nt	nt	nt
O=C(c1cc(COc2cccc3cnccc23)on1)N1CCC(c2ccccc2Cl)C1 (centres undefined)	i	i	-0.7	-8.5	i	i	nt	nt	nt
CCCCNC(=O)c1sc(=S)n2c1[nH]c(=O)c1ccccc12	i	i	-2.08	-30.9	i	i	nt	nt	nt
Cc1cc(C)n(-c2ccc(C(=O)Nc3cccc(S(=O)(=O)N(C)C)c3)cc2)n1	i	i	0.52	-15.8	i	i	nt	nt	nt
CC(c1cccs1)N(C(=O)Nc1ccccc1)C1CCCCC1 (centres undefined)	i	i	-0.33	-20.4	i	i	i	i	i
Cc1cc(NC(=O)c2cccs2)n(-c2nc3ccccc3[nH]2)n1	i	i	-0.75	-7.2	i	i	nt	nt	nt
O=Cc1ccc(OCCOc2ccc([N+](=O)[O-])cc2)cc1	i	i	-0.85	-6.1	i	i	nt	nt	nt
C=C(C)C(=O)Oc1ccc(N2C(=O)[C@@H]3C4C=CC(C4)[C@@H]3C2=O)cc1	i	i	-1.63	-8.7	i	i	nt	nt	nt
CCC1CN(C(=O)NCc2cccc(OC)c2)c2ccccc2O1 (centres undefined)	i	i	-0.72	-1.6	i	i	i	i	i
CCOCCCNC(=O)c1cc2c(s1)-c1ccccc1SC2	i	i	0.07	-10.6	i	i	nt	nt	nt
O=C(Oc1ccc2[nH]cc(CCN3C(=O)c4ccccc4C3=O)c2c1)c1ccco1	i	i	-1.55	-11.9	i	-10.6*	26.0%*	i	i
COCCn1c(SCc2nnc(-c3ccccc3)o2)nc2sc3c(c2c1=O)CCC3	i	i	0.35	-22.6	i	-11.2*	37.0%*	i	32.5%*
O=C(NCc1cccc(C(F)(F)F)c1)N1CCN(C(=O)c2ccccc2)CC1	nt	nt	nt	nt	i	nt	nt	nt	nt
Cc1cc(C)c(C#N)c(SCc2cc3c(cc2Cl)OCO3)n1	i	i	-0.35	-3.6	i	-8.48*	35.5%*	i	36.5%*
Cc1nnc(SCC(=O)NC(=O)Nc2ccc3c(c2)OCCO3)n1N	i	i	0.01	-7.2	i	i	nt	nt	nt
O=C(O)CC1Sc2nnc(COc3ccc(Cl)cc3)n2N=C1c1ccccc1 (centres undefined)	i	i	-0.12	1.5	i	i	nt	nt	nt
